Ecoli rRNA inh – selective bacterial rRNA inhibition in E. coli; E. coli WT GFP vs humanized-ribosome RFP mutants, fluorescence, 24 h; stronger effect = lower value; DMSO median 0, no signal -100; GFP signal change (wild-type ribosome), % (test concentration not listed); 350,000 tested, 1.6% active; AID 720706;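 active = significant combined selectivity score with lowered wild-type GFP, culture density cut under 30%, mutant RFP and density less affected; inactive = any of these conditions unmet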
CFTR F508del cor – correctors of CFTR F508del function in bronchial epithelial cells; 350,000 tested, 0.36% active; AID 720511; activity (quench increase), % at 7.58 µM; CFBE cells, YFP halide quenching; stimulated with forskolin plus potentiator P3; % fluorescence drop versus neutral controls;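 active = mean added fluorescence quench of at least 8% versus neutral control, with both replicates also reaching 8%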;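 note: cells transiently co-express mutant CFTR-F508del with the halide-sensitive YFP; corrector assay measuring rescue of mutant channel to the surface after 24 h compound exposure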
S100A4 inh HTS – S100A4-myosin IIA interaction inhibition; AID 652163; 360,000 tested, 0.14% active; inhibition, % at 10.7 µM; S100A4/TAMRA-MyoIIA peptide fluorescence polarization;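 active = mean inhibition of at least 70% across replicates, with every replicate also reaching that level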
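Assay system: human S100A4 monomer with TAMRA-labelled myosin IIA peptide / Buffer or medium: Calcium-containing HEPES buffer, pH 7.2 / Reagent: TAMRA-labelled myosin IIA heavy-chain peptide probe, 5 nM / Compound: one dose per compound / Timing: polarization read 5 min after assay mix addition, stable 5–60 min / Benchmarks: neutral control DMSO, positive control TFP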
SIRT5 inh – blocks human SIRT5 desuccinylation of peptide; Q9NXA8; Purified SirT5, succinyl-peptide AMC, trypsin-coupled fluorescence; inhibition, % at 15 µM; 330,000 tested, 1.1% active; AID 652115; in the data active = inhibition above about 15%
ERAP1 HTS inh – ERAP1 (human) enzyme inhibition | inhibition, % at 10.7 µM | 340,000 tested, 0.15% active | recombinant ERAP1, Leu-AMC fluorescence, 60 min | Q9NZ08 | AID 652197;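 active = mean replicate inhibition of at least 30%, or all replicates individually reaching that 30% level; inactive = mean below 30% and not every replicate reaching it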
Target sequence (Q9NZ08 whole entry, looked up): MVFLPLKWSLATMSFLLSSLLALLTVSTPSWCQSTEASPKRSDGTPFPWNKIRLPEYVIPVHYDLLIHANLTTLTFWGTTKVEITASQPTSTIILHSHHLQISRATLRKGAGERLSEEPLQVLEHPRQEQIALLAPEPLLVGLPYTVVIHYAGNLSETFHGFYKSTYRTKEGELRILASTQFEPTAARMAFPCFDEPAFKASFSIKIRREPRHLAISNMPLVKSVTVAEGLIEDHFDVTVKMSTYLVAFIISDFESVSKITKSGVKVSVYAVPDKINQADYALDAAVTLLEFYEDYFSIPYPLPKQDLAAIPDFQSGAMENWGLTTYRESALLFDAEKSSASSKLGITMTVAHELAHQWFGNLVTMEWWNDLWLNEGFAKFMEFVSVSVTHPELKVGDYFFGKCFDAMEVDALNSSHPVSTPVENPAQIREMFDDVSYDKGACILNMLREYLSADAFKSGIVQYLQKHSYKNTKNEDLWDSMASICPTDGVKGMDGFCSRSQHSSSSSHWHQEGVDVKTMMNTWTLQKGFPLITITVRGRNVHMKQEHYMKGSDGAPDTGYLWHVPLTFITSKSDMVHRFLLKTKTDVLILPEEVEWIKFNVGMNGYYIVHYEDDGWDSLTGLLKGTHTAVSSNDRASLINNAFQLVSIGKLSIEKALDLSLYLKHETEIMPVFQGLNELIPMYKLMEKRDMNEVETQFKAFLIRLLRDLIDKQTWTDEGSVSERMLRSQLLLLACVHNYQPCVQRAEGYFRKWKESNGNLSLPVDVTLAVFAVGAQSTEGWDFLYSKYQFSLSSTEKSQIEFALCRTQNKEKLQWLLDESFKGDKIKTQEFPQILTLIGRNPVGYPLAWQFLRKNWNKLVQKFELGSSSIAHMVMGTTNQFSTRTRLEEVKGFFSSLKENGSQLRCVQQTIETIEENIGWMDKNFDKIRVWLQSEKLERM
A number is an active result; - = inactive; . = no result given. The list is not random: actives were taken first. Their share in the collection is about 3.1%.

SMILES	Ecoli rRNA inh	CFTR F508del cor	S100A4 inh HTS	SIRT5 inh	ERAP1 HTS inh
O=c1c(OC2OC(CO)C(O)C(O)C2O)c(-c2ccc(O)c(O)c2)oc2cc(O)cc(O)c12 (stereo not given)	-	-	-	.	56
COc1ccc2nc(NC(=O)Nc3ccccc3OC)sc2c1	-	-	-	-	-
C/C=C/c1ccc([C@H]2[C@@H](CNC(=O)CC)N(C(=O)COC)[C@H]2CO)cc1	-	14	-	-	-
O=C(Nc1cccc(Cl)c1)N1C[C@H]2[C@@H](c3ccccc31)[C@H](CO)N2CC1CCOCC1	-	-	-	-	-
O=C(Oc1ccccc1)N1CCOCC1	-	-	-	-	-
O=C(N[C@@H]1CC[C@@H](CCn2cc(-c3ccccn3)nn2)O[C@@H]1CO)c1cccnc1	-	-	-	-	-
COc1cccc(C(=O)Nc2nc3ccccc3s2)c1	-29.5	-	-	-	-
O=[N+]([O-])c1ccc(C2=Nc3cc(Cl)ccc3OC2)cc1	-	-	-	-	-
O=C(Nc1ccc(Cl)cc1)c1ccc(S(=O)(=O)N2CCOCC2)cc1	-	-	-	-	-
COc1cccc(NC(=O)c2ccc(-c3ccccc3[N+](=O)[O-])o2)c1	-	-	-	-	-
CN1[C@@H]2c3ccc(/C=C/c4ccccc4)c(=O)n3C[C@@H]2[C@@H](CO)[C@@H]1C(=O)NC1CCCC1	-	-	-	-	-
O=C(O)c1ccc(-c2ccc(/C=C3\NC(=O)N(Cc4ccc(Cl)cc4)C3=O)o2)cc1Cl	-	-	-	26	-
Cn1cnc2cc(NC(=O)COc3ccccc3)ccc21	-	-	-	-	-
Cc1cc(/C=C2\C(=N)N3N=CSC3=NC2=O)c(C)n1Cc1ccccc1	-33	-	-	-	-
Oc1ccc(-c2csc(-c3ccccc3)n2)cc1O	-34	-	-	-	-
C[C@H]1CN([C@@H](C)CO)S(=O)(=O)c2ccc(C#Cc3ccc(F)cc3)cc2O[C@H]1CN(C)C(=O)NC1CCCC1	-	8.6	-	-	-
CC(=O)N(C)C[C@@H]1Oc2cc(C#Cc3ccncc3)ccc2S(=O)(=O)N([C@H](C)CO)C[C@@H]1C	-	-	-	-	-
O=C(NC[C@H]1[C@H](c2ccccc2)[C@H](CO)N1Cc1cccnc1)c1ccccn1	-	-	-	17	.
COc1ccc(S(=O)(=O)Nc2cccc3c2O[C@@H](CN(C)C(=O)Nc2ccc(C(F)(F)F)cc2)[C@@H](C)CN([C@H](C)CO)C3=O)cc1	-	-	-	-	-
Cc1cccc(OCC(=O)N2CCN(c3nnc(-c4ccccc4)c4ccccc34)CC2)c1	-42.7	-	-	-	-
Nc1nc(N)nc(-c2cccc(Br)c2)n1	-	-	-	-	-
COc1ccc(-c2cnc3c(c2)C(=O)N([C@H](C)CO)C[C@@H](C)[C@H](CN(C)C(=O)Cc2cccnc2)O3)cc1	-	-	-	-	-
O=C(O)c1cc(N2C(=O)C3CCCCC3C2=O)ccc1NCc1cccnc1 (stereo not given)	-	-	-	21.3	-
Cc1cc(NC(=O)CCC(=O)N(Cc2ccccc2)C(C(=O)NC2CCCC2)c2ccco2)no1 (stereo not given)	-	-	-	77.8	-
Cc1ccccc1CN1C(=O)c2ccccc2Sc2ccc(C(=O)O)cc21	-34	-	-	-	-
SMILES	Ecoli rRNA inh	CFTR F508del cor	S100A4 inh HTS	SIRT5 inh	ERAP1 HTS inh
O=C(O)[C@H](Cc1ccccc1)NC(=O)C(c1ccccc1)(c1ccccc1)c1ccccc1	-23	-	-	-	-
COc1ccc(S(=O)(=O)Nc2ccc3c(c2)C(=O)N([C@H](C)CO)C[C@H](C)[C@@H](CN(C)Cc2ccc(C(F)(F)F)cc2)OCCCC[C@H](C)O3)cc1	-	-	-	-	-
NC(=O)c1ccsc1NC(=O)CSc1ccccc1F	-	-	-	-	-
C[C@H](CO)N1C[C@H](C)[C@@H](CN(C)CC2CCCCC2)Oc2ccc(NC(=O)NC3CCCCC3)cc2C1=O	-	-	-	-	-
COCC(=O)N1C[C@@H]2[C@H](c3ccccc31)[C@H](CO)N2Cc1cc(F)ccc1F	-	-	-	20	-
CC[C@@H](C)C(NC(=O)OC(C)(C)C)c1cn([C@@H](CCCCNC(=O)OC(C)(C)C)C(=O)N2CCN(C(=O)OC(C)(C)C)CC2)nn1 (stereo not given in full)	.	-	-	16.3	-
CC/C=C\C/C=C\C/C=C\CCCCCCCC(=O)O	.	-	-	17	-
Cc1ccc(S(=O)(=O)Nc2ccc3c(c2)C(=O)N([C@H](C)CO)C[C@@H](C)[C@H](CN(C)Cc2ccncc2)OCCCC[C@H](C)O3)cc1	-	-	-	.	-
O=[N+]([O-])c1ccc(Cc2ccc([N+](=O)[O-])cc2)cc1	-	.	-	-	-
CN(CC(=O)NCCc1ccc(S(N)(=O)=O)cc1)CC(=O)Nc1ccccc1Cl	-	-	-	-	-
CO[C@H]1CN(C)C(=O)c2cc(NC(=O)c3ccccc3F)ccc2OC[C@H](C)NC[C@@H]1C	-	-	-	24.6	-
COc1ccc(S(=O)(=O)N(C)C[C@H]2Oc3ccc(NC(=O)CCC(F)(F)F)cc3C(=O)N([C@@H](C)CO)C[C@H]2C)cc1	-	-	-	-	-
CC(NCc1ccc(S(N)(=O)=O)cc1)C(=O)Nc1ccc([N+](=O)[O-])cc1Cl (stereo not given)	-	-	-	-	-
O=C(O)c1cc(-c2ccc(/C=N/NC(=S)Nc3ccccc3)o2)ccc1Cl	-	-	-	16	-
O=C(NCc1ccncn1)[C@H]1[C@H](CO)[C@H]2Cn3c(ccc(-c4ccc(F)cc4)c3=O)[C@H]2N1CC1CC1	-	.	-	-	-
COc1ccc(S(=O)(=O)N2CCOCC2)cc1NC(=O)c1cccc2c(=O)c(C)c(-c3ccccc3)oc12	-	-	-	27	-
C=CCN1c2ccc(Br)cc2C(=O)CS1(=O)=O	-	-	-	-	-
CCCNC(=O)N1C[C@H]2[C@@H](c3ccccc31)[C@H](CO)N2C(=O)NCCC	-	-	-	-	-
O=C(CSc1nc2nc(-c3cccs3)cc(C(F)(F)F)c2c(=O)[nH]1)Nc1ccc(F)c(F)c1	-	-	-	-	-
COc1ccccc1C(=O)N1C[C@@H]2[C@H](c3ccccc31)[C@@H](CO)N2C(=O)Nc1ccccc1	-	-	-	-	-
C[C@H](CO)N1C[C@H](C)[C@H](CN(C)Cc2ccncc2)Oc2c(NC(=O)C3CCOCC3)cccc2C1=O	-	-	-	-	-
CCOc1cc(C=NN2CCCCCC2)ccc1O	-	-	-	31.3	-
Cc1ccc(N(CC(=O)Nc2cc(C)cc(C)c2)S(=O)(=O)c2c(C)noc2C)cc1	-	-	-	-	-
COc1ccc(NC(=O)N(C)C[C@@H]2OCCCC[C@@H](C)Oc3ccc(NC(=O)Nc4ccc(F)cc4)cc3C(=O)N([C@H](C)CO)C[C@@H]2C)cc1	-	-	-	18	-
Nc1nc(N)c(Cc2ccc(Cl)cc2Cl)c(N)n1	-29	-	-	-	-
C[C@H](CO)N1C[C@H](C)[C@H](CN(C)C(=O)NC2CCCC2)Oc2cc(C#Cc3ccc(F)cc3)ccc2S1(=O)=O	-	9.7	-	-	-

Source: PubChem BioAssay (Broad Institute)
